Calls of active or inactive are those of the source.
Tests used:
K562 [1] = assay: Effect on HIST2H2A gene expression in human K562 cells assessed as change in mRNA transcript expression at 10 nM after 48 hrs by DNA microarray analysis relative to control; format: functional
Method in brief: (§1)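 K562 CML cells (b3a2 Bcr-Abl) in standard ATCC-recommended culture, exposed once to 10 nM conjugate and harvested at 48 h. Untreated controls were also collected at 48 h. Transcripts were profiled on Human Gene 1.0 ST whole-genome oligonucleotide arrays, and each treated level was expressed relative to the untreated control, with a cutoff of at least twofold change.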

K562 [2] = assay: Effect on HIST1H2AC gene expression in human K562 cells assessed as change in mRNA transcript expression at 10 nM after 48 hrs by DNA microarray analysis relative to control; format: functional
Method in brief: (§2)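 Transcripts were profiled on Affymetrix GeneChip Human Gene 1.0 ST arrays in K562 cells treated at 10 nM. Treated cells were collected at 6, 12, 24 and 48 h; untreated controls were collected at 48 h. Transcripts changed at least twofold versus control were scored.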

K562 [3] = assay: Effect on AMN1 gene expression in human K562 cells assessed as change in mRNA transcript expression at 10 nM after 48 hrs by DNA microarray analysis relative to control; format: functional; method in brief: as §2
K562 [4] = assay: Effect on LPHN3 gene expression in human K562 cells assessed as change in mRNA transcript expression at 10 nM after 48 hrs by DNA microarray analysis relative to control; format: functional; method in brief: as §1
K562 [5] = assay: Effect on HIST1H3F gene expression in human K562 cells assessed as change in mRNA transcript expression at 10 nM after 48 hrs by DNA microarray analysis relative to control; format: functional; method in brief: as §2
K562 [6] = assay: Induction of apoptosis in human K562 cells assessed as late apoptotic cells at 125 nM after 48 hrs by annexin-V FITC and propidium iodide staining-based FACS analysis; format: functional
Method in brief: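 K562 cells were exposed to conjugate in culture medium for 48 h, then stained with annexin V-FITC plus propidium iodide. Cell populations were quantified by flow cytometry.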

K562 [7] = assay: Effect on HIST1H4B gene expression in human K562 cells assessed as down-regulation of mRNA transcript expression at 10 nM after 48 hrs by DNA microarray analysis relative to control; format: functional; method in brief: as §2
K562 [8] = assay: Effect on HIST1H3B gene expression in human K562 cells assessed as change in mRNA transcript expression at 10 nM after 48 hrs by DNA microarray analysis relative to control; format: functional; method in brief: as §2
K562 [9] = assay: Effect on HIST1H4C gene expression in human K562 cells assessed as down-regulation of mRNA transcript expression at 10 nM after 48 hrs by DNA microarray analysis relative to control; format: functional; method in brief: as §2
K562 [10] = assay: Effect on EGR1 gene expression in human K562 cells assessed as change in mRNA transcript expression at 10 nM after 48 hrs by DNA microarray analysis relative to control; format: functional; method in brief: as §2
K562 [11] = assay: Induction of apoptosis in human K562 cells assessed as non-viable necrotic cells at 250 nM after 48 hrs by annexin-V FITC and propidium iodide staining-based FACS analysis; format: functional
Method in brief: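 Treated K562 cells […] stained with Annexin V-FITC/propidium iodide. Apoptosis was scored by two-dimensional flow cytometry at a core FACS facility.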

K562 [12] = assay: Effect on CD52 gene expression in human K562 cells assessed as change in mRNA transcript expression at 10 nM after 48 hrs by DNA microarray analysis relative to control; format: functional; method in brief: as §2
K562 [13] = assay: Effect on PRF1 gene expression in human K562 cells assessed as change in mRNA transcript expression at 10 nM after 48 hrs by DNA microarray analysis relative to control; format: functional; method in brief: as §1
K562 [14] = assay: Effect on GPR56 gene expression in human K562 cells assessed as change in mRNA transcript expression at 10 nM after 48 hrs by DNA microarray analysis relative to control; format: functional; method in brief: as §2
K562 [15] = assay: Effect on C3 gene expression in human K562 cells assessed as change in mRNA transcript expression at 10 nM after 48 hrs by DNA microarray analysis relative to control; format: functional; method in brief: as §2
K562 [16] = assay: Effect on LGALS12 gene expression in human K562 cells assessed as change in mRNA transcript expression at 10 nM after 48 hrs by DNA microarray analysis relative to control; format: functional; method in brief: as §1
K562 [17] = assay: Effect on INPP5D gene expression in human K562 cells assessed as change in mRNA transcript expression at 10 nM after 48 hrs by DNA microarray analysis relative to control; format: functional; method in brief: as §1
K562 [18] = assay: Effect on NET1 gene expression in human K562 cells assessed as change in mRNA transcript expression at 10 nM after 48 hrs by DNA microarray analysis relative to control; format: functional; method in brief: as §1
K562 [19] = assay: Effect on HIST1H3J gene expression in human K562 cells assessed as change in mRNA transcript expression at 10 nM after 48 hrs by DNA microarray analysis relative to control; format: functional; method in brief: as §2
K562 [20] = assay: Effect on BAMBI gene expression in human K562 cells assessed as change in mRNA transcript expression at 10 nM after 48 hrs by DNA microarray analysis relative to control; format: functional; method in brief: as §2
K562 [21] = assay: Effect on TMEM126A gene expression in human K562 cells assessed as change in mRNA transcript expression at 10 nM after 48 hrs by DNA microarray analysis relative to control; format: functional
Method in brief: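 K562 CML cells (b3a2 Bcr-Abl) kept under standard culture conditions were exposed to 10 nM conjugate and harvested at 6, 12, 24 and 48 h. Untreated controls were harvested at 48 h. Whole-transcript oligonucleotide microarray profiling was done, and changes of at least twofold versus control were scored.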

K562 [22] = assay: Effect on HTR1F gene expression in human K562 cells assessed as change in mRNA transcript expression at 10 nM after 48 hrs by DNA microarray analysis relative to control; format: functional; method in brief: as §1
K562 [23] = assay: Effect on ARRDC3 gene expression in human K562 cells assessed as change in mRNA transcript expression at 10 nM after 48 hrs by DNA microarray analysis relative to control; format: functional; method in brief: as §2
K562 [24] = assay: Effect on HIST1H2A gene expression in human K562 cells assessed as change in mRNA transcript expression at 10 nM after 48 hrs by DNA microarray analysis relative to control; format: functional; method in brief: as §2
K562 [25] = assay: Effect on IMMP2L gene expression in human K562 cells assessed as change in mRNA transcript expression at 10 nM after 48 hrs by DNA microarray analysis relative to control; format: functional; method in brief: as §1
K562 [26] = assay: Effect on HSPA1A gene expression in human K562 cells assessed as change in mRNA transcript expression at 10 nM after 48 hrs by DNA microarray analysis relative to control; format: functional; method in brief: as §1
K562 [27] = assay: Effect on SNORD80 gene expression in human K562 cells assessed as change in mRNA transcript expression at 10 nM after 48 hrs by DNA microarray analysis relative to control; format: functional; method in brief: as §1
[28] = test system: histone H4c gene fragment DNA (human); assay: Binding affinity to 5'-ACGCCA-3' sequence of 223 bp human histone H4c gene fragment DNA assessed as DNA alkylating activity at 5 to 100 nM after 15 hrs by PAGE

CC(=O)Nc1cn(C)c(C(=O)Nc2cn(C)c(C(=O)NCCC(=O)Nc3cn(C)c(C(=O)NCCCC(=O)Nc4cc(C(=O)Nc5cn(C)c(C(=O)Nc6ccc7[nH]c(C(=O)N8CC(CCl)c9c8cc(O)c8ccccc98)cc7c6)n5)n(C)c4)n3)n2)n1 (stereo not drawn)
2.86: fold change (FC) (K562 [9])
>=2: fold change (FC) (K562 [1]) | fold change (FC) (K562 [2]) | fold change (FC) (K562 [3]) | fold change (FC) (K562 [4]) | fold change (FC) (K562 [5]) | fold change (FC) (K562 [8]) | fold change (FC) (K562 [10]) | fold change (FC) (K562 [12]) | fold change (FC) (K562 [13]) | fold change (FC) (K562 [14]) | fold change (FC) (K562 [15]) | fold change (FC) (K562 [16]) | fold change (FC) (K562 [17]) | fold change (FC) (K562 [18]) | fold change (FC) (K562 [19]) | fold change (FC) (K562 [20]) | fold change (FC) (K562 [21]) | fold change (FC) (K562 [22]) | fold change (FC) (K562 [23]) | fold change (FC) (K562 [24]) | fold change (FC) (K562 [25]) | fold change (FC) (K562 [26]) | fold change (FC) (K562 [27])
3.91: fold change (FC) (K562 [7])
active: Activity [28]
9.21%: Activity (K562 [6])
2.58%: Activity (K562 [11])

Reference: ChEMBL document CHEMBL1157704, “Potent activity against K562 cells by polyamide-seco-CBI conjugates targeting histone H4 genes” (Bioorg Med Chem, 2010)
